Reference: ChEMBL document CHEMBL1125794, “Synthesis and antihypertensive activity of pyran oxygen and amide nitrogen replacement analogues of the potassium channel activator cromakalim” (1991)

Legend:
Type in all cases: functional, Artery
Rattus norvegicus [1] = experiment: The compound was tested for the maximum fall in systolic blood pressure 1-6 hr of 3.0 mg/kg oral dose administration in rats
How it was run: (§1)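 Conscious spontaneously hypertensive rats of Japanese (Okamoto) strain, 14-24 weeks old, hypertensive if systolic pressure >180 mmHg; groups of six per dose level unless indicated. Oral gavage via esophageal needle as solution or suspension in 1% w/v methylcellulose. Tail-cuff systolic pressure (each value mean of ≥6 recordings) taken predose and at intervals up to 6 h postdose.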

Rattus norvegicus [2] = experiment: The compound was tested for the maximum fall in systolic blood pressure 1-6 hr of 10.0 mg/kg oral dose administration in rats; how it was run: as §1
Rattus norvegicus [3] = experiment: The compound was tested for the maximum fall in systolic blood pressure 1-6 hr of 1.0 mg/kg oral dose administration in rats; how it was run: as §1
Rattus norvegicus [4] = experiment: The compound was tested for the maximum fall in systolic blood pressure 1-6 hr of 10 mg/kg oral dose administration in rats; how it was run: as §1
Rattus norvegicus [5] = experiment: The compound was tested for the maximum fall in systolic blood pressure 1-6 hr of 0.1 mg/kg oral dose administration in rats; how it was run: as §1
Rattus norvegicus [6] = experiment: The compound was tested for the maximum fall in systolic blood pressure 1-6 hr of 0.3 mg/kg oral dose administration in rats; how it was run: as §1
Rattus norvegicus [7] = experiment: The compound was tested for the maximum fall in systolic blood pressure 1-6 hr of 3 mg/kg oral dose administration in rats; how it was run: as §1

CC1(C)C=C(N2CCCC2=O)c2cc(C#N)ccc2N1
Max fall in blood pressure (Rattus norvegicus [1]): 29%
Max fall in blood pressure (Rattus norvegicus [2]): 49%
Max fall in blood pressure (Rattus norvegicus [3]): 10%

CC1(C)Oc2ccc(Cl)cc2C(N2CCCC2=O)C1O (centres undefined)
Max fall in blood pressure (Rattus norvegicus [4]): 37%

CNC(=O)NC1c2cc(C#N)ccc2CC(C)(C)C1O (centres undefined)
Max fall in blood pressure (Rattus norvegicus [1]): 23%
Max fall in blood pressure (Rattus norvegicus [2]): 52%

CC1(C)C=C(N2CCCC2=O)c2cc(Cl)ccc2N1
Max fall in blood pressure (Rattus norvegicus [4]): 13%

CC1(C)Cc2ccc(C#N)cc2C(N2CCCC2=O)C1O (centres undefined)
Max fall in blood pressure (Rattus norvegicus [1]): 29%
Max fall in blood pressure (Rattus norvegicus [2]): 32%

CC(=O)NC1c2cc(C#N)ccc2OC(C)(C)C1O (centres undefined)
Max fall in blood pressure (Rattus norvegicus [5]): 18%
Max fall in blood pressure (Rattus norvegicus [1]): 47%
Max fall in blood pressure (Rattus norvegicus [3]): 67%

CC(=O)NC1c2cc(C#N)ccc2CC(C)(C)C1O (centres undefined)
Max fall in blood pressure (Rattus norvegicus [1]): 34%
Max fall in blood pressure (Rattus norvegicus [3]): 22%

CNC(=O)CC1c2cc(C#N)ccc2OC(C)(C)C1O (centres undefined)
Max fall in blood pressure (Rattus norvegicus [1]): 9%

CC(=O)CC1c2cc(C#N)ccc2OC(C)(C)C1O (centres undefined)
Max fall in blood pressure (Rattus norvegicus [2]): 30%
Max fall in blood pressure (Rattus norvegicus [3]): 5%

CC1(C)C=C(N2CCCC2=O)c2cc(Br)ccc2N1
Max fall in blood pressure (Rattus norvegicus [4]): 4%

CN(C)C(=O)CC1c2cc(C#N)ccc2OC(C)(C)C1O (centres undefined)
Max fall in blood pressure (Rattus norvegicus [1]): 51%
Max fall in blood pressure (Rattus norvegicus [3]): 28%

CNC(=O)NC1c2cc(C#N)ccc2OC(C)(C)[C@H]1O (some centres undefined)
Max fall in blood pressure (Rattus norvegicus [6]): 31%
Max fall in blood pressure (Rattus norvegicus [3]): 61%

CC1(C)C=C(N2CCCC2=O)c2cc(C#N)ccc2C1
Max fall in blood pressure (Rattus norvegicus [1]): 50%
Max fall in blood pressure (Rattus norvegicus [3]): 23%

CC1(C)C=C(N2CCCC2=O)c2cc(C#N)ccc2O1
Max fall in blood pressure (Rattus norvegicus [5]): 12%
Max fall in blood pressure (Rattus norvegicus [6]): 47%

CC1(C)Nc2ccc(C#N)cc2C(N2CCCC2=O)C1O (centres undefined)
Max fall in blood pressure (Rattus norvegicus [4]): 9%
Max fall in blood pressure (Rattus norvegicus [1]): 26%
Max fall in blood pressure (Rattus norvegicus [2]): 39%

CN1CCC(C2c3cc(C#N)ccc3OC(C)(C)C2O)C1=O (centres undefined)
Max fall in blood pressure (Rattus norvegicus [7]): 10%
Max fall in blood pressure (Rattus norvegicus [2]): 21%

CC1(C)Oc2ccc(C#N)cc2C(NC(=O)c2ccccc2)C1O (centres undefined)
Max fall in blood pressure (Rattus norvegicus [2]): 41%
Max fall in blood pressure (Rattus norvegicus [6]): 16%

CC1(C)Nc2ccc(Cl)cc2C(N2CCCC2=O)C1O (centres undefined)
Max fall in blood pressure (Rattus norvegicus [4]): 8%

CC1(C)Cc2ccc(C#N)cc2C(NC(=O)c2ccccc2)C1O (centres undefined)
Max fall in blood pressure (Rattus norvegicus [1]): 16%
Max fall in blood pressure (Rattus norvegicus [2]): 44%

CC1(C)Nc2ccc(Br)cc2C(N2CCCC2=O)C1O (centres undefined)
Max fall in blood pressure (Rattus norvegicus [4]): 6%

CC1(C)Oc2ccc(C#N)cc2C(N2CCCC2=O)C1O (centres undefined) [CROMAKALIM]
Max fall in blood pressure (Rattus norvegicus [6]): 39%
Max fall in blood pressure (Rattus norvegicus [3]): 47%
